Test results published in ChEMBL document CHEMBL1125887, “Nucleosides and nucleotides. 94. Radical deoxygenation of tert-alcohols in 1-(2-C-alkylpentofuranosyl) pyrimidines: synthesis of (2'S)-2'-deoxy-2'-C-methylcytidine, an antileukemic nucleoside” (J Med Chem, 1991).
≈ marks a conversion by molar mass, not a printed value.

How the values were obtained:
[1] = test system: L1210; experiment: Concentration required for 50% inhibition of cell growth of L1210 leukemic cell lines in mouse.; assay type: functional, cell-based
Procedure, shortened: (§1)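 MTT growth assay: each tumor cell line seeded at 1 × 10^4 cells/well and incubated with or without test compound for 72 h. MTT was then added and OD at 570 nm was read. % inhibition = [1 − OD(sample well)/OD(control well)] × 100. IC50 is the concentration in μg/mL giving 50% inhibition of cell growth.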

[2] = test system: U-937; experiment: Concentration required for 50% inhibition of cell growth of U937 leukemic cell lines in human.; assay type: functional, cell-based; procedure, shortened: as §1
[3] = test system: HL-60; experiment: Concentration required for 50% inhibition of cell growth of HL60 leukemic cell lines in human.; assay type: functional, cell-based; procedure, shortened: as §1
[4] = test system: TE-2; experiment: Concentration required for 50% inhibition of human […] squamous cell carcinoma TE2 solid cell lines.; assay type: functional, cell-based; procedure, shortened: as §1
[5] = test system: PC10; experiment: Concentration required for 50% inhibition of human lung squamous cell carcinoma PC10 solid cell lines.; assay type: functional, cell-based; procedure, shortened: as §1
[6] = test system: K562; experiment: Concentration required for 50% inhibition of cell growth of K562 leukemic cell lines in human.; assay type: functional, cell-based
Procedure, shortened: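 Tumour cells seeded at 1 × 10^4/well were grown with or without test compound for 72 h. MTT was then added and OD at 570 nm read. % inhibition = [1 − OD(sample)/OD(control)] × 100. IC50 is the concentration in μg/mL giving 50% growth inhibition.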

[7] = test system: KATO III stomach cancer cell line; experiment: Concentration required for 50% inhibition of human […] carcinoma KATO III solid cell lines.; assay type: functional, cell-based; procedure, shortened: as §1
[8] = test system: SW480; experiment: Concentration required for 50% inhibition of human […] carcinoma SW 480 solid cell lines.; assay type: functional, cell-based; procedure, shortened: as §1
[9] = test system: MOLT-4; experiment: Concentration required for 50% inhibition of cell growth of MOLT-4 leukemic cell lines in human.; assay type: functional, cell-based; procedure, shortened: as §1
[10] = test system: T-24; experiment: Concentration required for 50% inhibition of human bladder transitional-cell carcinoma T24 solid cell lines.
[11] = test system: CCRF-CEM; experiment: Concentration required for 50% inhibition of cell growth of CCRF CEM leukemic cell lines in human.; assay type: functional, cell-based; procedure, shortened: as §1
[12] = test system: PC-14; experiment: Concentration required for 50% inhibition of human lung squamous cell carcinoma PC14 solid cell lines.; assay type: functional, cell-based; procedure, shortened: as §1

## C[C@@H]1[C@H](O)[C@@H](CO)O[C@H]1n1ccc(N)nc1=O
[1]
  IC50: 40 µg/mL (≈ 166 µM)

## C[C@H]1[C@H](O)[C@@H](CO)O[C@H]1n1ccc(N)nc1=O
[1]
  IC50: 0.26 µg/mL (≈ 1.08 µM)
[2]
  IC50: 0.38 µg/mL (≈ 1.58 µM)
[3]
  IC50: 0.65 µg/mL (≈ 2.69 µM)
[4]
  IC50: > 100 µg/mL
[5]
  IC50: 81.8 µg/mL (≈ 339 µM)
[6]
  IC50: 2.2 µg/mL (≈ 9.12 µM)
[7]
  IC50: > 100 µg/mL
[8]
  IC50: > 100 µg/mL
[9]
  IC50: 0.032 µg/mL (≈ 0.133 µM)
[10]
  IC50: 1.1 µg/mL (≈ 4.56 µM)
[11]
  IC50: 0.15 µg/mL (≈ 0.622 µM)
[12]
  IC50: > 100 µg/mL

## C[C@]1(O)[C@H](O)[C@@H](CO)O[C@H]1n1ccc(N)nc1=O
[1]
  IC50: > 100 µg/mL

## C[C@@]1(O)[C@H](O)[C@@H](CO)O[C@H]1n1ccc(N)nc1=O
[1]
  IC50: 12 µg/mL (≈ 46.6 µM)

## Cc1cn([C@@H]2O[C@H](CO)C(O)[C@H]2C)c(=O)[nH]c1=O (some centres not stated)
[1]
  IC50: 32 µg/mL (≈ 125 µM)

## CC[C@@H]1C(O)[C@@H](CO)O[C@H]1n1ccc(N)nc1=O (some centres not stated)
[1]
  IC50: > 100 µg/mL

## Nc1ccn([C@@H]2O[C@H](CO)[C@@H](O)[C@@H]2O)c(=O)n1 [CYTARABINE]
[2]
  IC50: 0.31 µg/mL (≈ 1.27 µM)
[3]
  IC50: > 0.1 µg/mL
[4]
  IC50: > 100 µg/mL
[5]
  IC50: > 100 µg/mL
[7]
  IC50: > 100 µg/mL
[8]
  IC50: > 100 µg/mL
[10]
  IC50: > 100 µg/mL
[12]
  IC50: > 100 µg/mL

## O=c1[nH]cc(F)c(=O)[nH]1 [FLUOROURACIL]
[5]
  IC50: > 100 µg/mL
[6]
  IC50: 3.8 µg/mL (≈ 29.2 µM)
